In ChEMBL document CHEMBL1145310, “Isothiazolopyrimidines and isoxazolopyrimidines as novel multi-targeted inhibitors of receptor tyrosine kinases” (Bioorg Med Chem Lett, 2006):

Key:
[1] = molecular target: Vascular endothelial growth factor receptor 2 (Homo sapiens, UniProt P35968); assay: Inhibition of KDR
[2] = Oral bioavailability in mouse at 10 mg/kg, po; settings: in vivo
[3] = Volume of distribution in mouse at 3 mg/kg, iv; format: ADME, organism-based; parameters: dose 3 mg/kg, route intravenous; settings: in vivo, read-out: Vdss
[4] = Half life in mouse at 3 mg/kg, iv; format: ADME, organism-based; parameters: dose 3 mg/kg, route intravenous; settings: in vivo
Outline: (§1)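 Mouse pharmacokinetics: single intravenous dose of 3 mg/kg and single oral dose of 10 mg/kg. Half-life, volume of distribution at steady state, clearance, oral bioavailability and oral AUC were determined.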

[5] = AUC in mouse at 10 mg/kg, po; format: ADME, organism-based; parameters: dose 10 mg/kg, route oral; settings: plasma; outline: as §1
[6] = Clearance in mouse at 3 mg/kg, iv; format: ADME, organism-based; parameters: dose 3 mg/kg, route intravenous; settings: in vivo
[7] = molecular target: Angiopoietin-1 receptor (Homo sapiens, UniProt Q02763); assay: Inhibition of TIE2
Outline: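 Kinase enzymatic assays run separately for each target. Each IC50 came from seven inhibitor concentrations, with every assay point determined in duplicate.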

[8] = molecular target: Vascular endothelial growth factor receptor 1 (Homo sapiens, UniProt P17948); assay: Inhibition of FLT1
Vascular endothelial growth factor receptor 1, sequence (P17948 whole entry): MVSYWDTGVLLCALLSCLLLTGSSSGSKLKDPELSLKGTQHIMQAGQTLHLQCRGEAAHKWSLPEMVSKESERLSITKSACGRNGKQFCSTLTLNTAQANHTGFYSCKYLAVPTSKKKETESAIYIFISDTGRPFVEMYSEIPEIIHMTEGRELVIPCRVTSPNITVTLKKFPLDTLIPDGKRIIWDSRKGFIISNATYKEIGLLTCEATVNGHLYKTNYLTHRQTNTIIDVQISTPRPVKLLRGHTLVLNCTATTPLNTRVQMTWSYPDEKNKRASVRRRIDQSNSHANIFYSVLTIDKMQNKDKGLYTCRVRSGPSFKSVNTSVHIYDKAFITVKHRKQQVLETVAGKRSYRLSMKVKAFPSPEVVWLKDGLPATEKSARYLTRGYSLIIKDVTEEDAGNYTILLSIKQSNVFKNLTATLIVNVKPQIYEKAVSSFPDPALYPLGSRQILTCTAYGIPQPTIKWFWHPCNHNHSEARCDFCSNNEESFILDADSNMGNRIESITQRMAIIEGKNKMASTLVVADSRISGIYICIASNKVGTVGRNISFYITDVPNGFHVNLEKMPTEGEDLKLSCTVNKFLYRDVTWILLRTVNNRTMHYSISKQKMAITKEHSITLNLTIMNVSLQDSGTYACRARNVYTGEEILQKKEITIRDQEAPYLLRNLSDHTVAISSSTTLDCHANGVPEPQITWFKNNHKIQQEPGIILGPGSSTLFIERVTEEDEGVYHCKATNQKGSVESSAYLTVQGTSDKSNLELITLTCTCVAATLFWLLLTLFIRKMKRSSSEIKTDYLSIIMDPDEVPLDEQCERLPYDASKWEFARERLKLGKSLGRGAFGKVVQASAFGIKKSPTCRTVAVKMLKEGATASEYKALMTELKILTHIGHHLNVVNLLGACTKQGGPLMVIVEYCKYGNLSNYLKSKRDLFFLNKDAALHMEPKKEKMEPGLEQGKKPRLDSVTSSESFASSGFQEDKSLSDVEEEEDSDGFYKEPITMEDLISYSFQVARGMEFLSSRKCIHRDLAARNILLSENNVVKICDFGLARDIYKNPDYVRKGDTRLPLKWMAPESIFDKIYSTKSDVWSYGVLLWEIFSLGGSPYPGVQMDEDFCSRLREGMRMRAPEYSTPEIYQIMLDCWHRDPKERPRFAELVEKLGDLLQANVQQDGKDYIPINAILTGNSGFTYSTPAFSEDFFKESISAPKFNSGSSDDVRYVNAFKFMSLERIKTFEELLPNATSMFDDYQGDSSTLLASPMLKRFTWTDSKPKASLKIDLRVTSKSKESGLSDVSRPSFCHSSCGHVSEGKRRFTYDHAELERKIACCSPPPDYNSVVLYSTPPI

[9] = molecular target: Vascular endothelial growth factor receptor 3 (Homo sapiens, UniProt P35916); assay: Inhibition of FLT4
Vascular endothelial growth factor receptor 3, sequence (P35916 whole entry): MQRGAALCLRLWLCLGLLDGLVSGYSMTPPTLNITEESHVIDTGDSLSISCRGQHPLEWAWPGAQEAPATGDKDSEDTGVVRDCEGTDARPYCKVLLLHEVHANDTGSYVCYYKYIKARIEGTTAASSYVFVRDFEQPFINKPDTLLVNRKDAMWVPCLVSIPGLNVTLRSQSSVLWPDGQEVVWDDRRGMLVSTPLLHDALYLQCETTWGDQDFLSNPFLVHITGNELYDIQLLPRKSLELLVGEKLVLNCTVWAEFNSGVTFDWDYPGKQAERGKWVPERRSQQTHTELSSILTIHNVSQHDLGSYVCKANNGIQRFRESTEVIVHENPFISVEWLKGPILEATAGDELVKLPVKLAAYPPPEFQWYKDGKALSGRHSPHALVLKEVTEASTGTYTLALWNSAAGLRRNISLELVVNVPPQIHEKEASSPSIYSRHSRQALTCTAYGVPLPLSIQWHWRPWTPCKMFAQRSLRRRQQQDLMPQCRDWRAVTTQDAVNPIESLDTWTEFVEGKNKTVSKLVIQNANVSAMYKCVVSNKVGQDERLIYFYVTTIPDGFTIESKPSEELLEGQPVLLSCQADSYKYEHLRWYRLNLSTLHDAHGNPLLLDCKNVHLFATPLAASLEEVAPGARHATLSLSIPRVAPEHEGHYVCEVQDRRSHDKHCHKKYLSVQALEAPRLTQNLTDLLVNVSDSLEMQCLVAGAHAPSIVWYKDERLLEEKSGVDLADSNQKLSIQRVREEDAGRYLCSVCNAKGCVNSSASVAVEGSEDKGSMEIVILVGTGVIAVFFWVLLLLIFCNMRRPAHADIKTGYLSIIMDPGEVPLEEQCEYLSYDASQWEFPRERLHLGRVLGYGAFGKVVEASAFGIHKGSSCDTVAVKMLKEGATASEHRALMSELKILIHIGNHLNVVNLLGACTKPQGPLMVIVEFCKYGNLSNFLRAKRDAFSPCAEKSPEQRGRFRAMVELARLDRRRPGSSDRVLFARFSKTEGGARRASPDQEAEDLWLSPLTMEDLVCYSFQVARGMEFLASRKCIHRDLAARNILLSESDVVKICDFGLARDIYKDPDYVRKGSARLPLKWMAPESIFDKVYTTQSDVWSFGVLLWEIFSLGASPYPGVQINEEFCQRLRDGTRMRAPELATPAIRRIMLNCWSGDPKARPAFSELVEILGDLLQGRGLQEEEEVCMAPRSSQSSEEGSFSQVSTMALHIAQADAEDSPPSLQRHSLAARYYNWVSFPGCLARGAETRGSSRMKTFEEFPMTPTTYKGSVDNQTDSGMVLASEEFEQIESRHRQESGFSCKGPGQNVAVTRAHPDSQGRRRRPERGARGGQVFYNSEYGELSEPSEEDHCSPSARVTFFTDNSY

[10] = molecular target: Mast/stem cell growth factor receptor Kit (Homo sapiens, UniProt P10721); assay: Inhibition of CKIT
Mast/stem cell growth factor receptor Kit, sequence (P10721 whole entry): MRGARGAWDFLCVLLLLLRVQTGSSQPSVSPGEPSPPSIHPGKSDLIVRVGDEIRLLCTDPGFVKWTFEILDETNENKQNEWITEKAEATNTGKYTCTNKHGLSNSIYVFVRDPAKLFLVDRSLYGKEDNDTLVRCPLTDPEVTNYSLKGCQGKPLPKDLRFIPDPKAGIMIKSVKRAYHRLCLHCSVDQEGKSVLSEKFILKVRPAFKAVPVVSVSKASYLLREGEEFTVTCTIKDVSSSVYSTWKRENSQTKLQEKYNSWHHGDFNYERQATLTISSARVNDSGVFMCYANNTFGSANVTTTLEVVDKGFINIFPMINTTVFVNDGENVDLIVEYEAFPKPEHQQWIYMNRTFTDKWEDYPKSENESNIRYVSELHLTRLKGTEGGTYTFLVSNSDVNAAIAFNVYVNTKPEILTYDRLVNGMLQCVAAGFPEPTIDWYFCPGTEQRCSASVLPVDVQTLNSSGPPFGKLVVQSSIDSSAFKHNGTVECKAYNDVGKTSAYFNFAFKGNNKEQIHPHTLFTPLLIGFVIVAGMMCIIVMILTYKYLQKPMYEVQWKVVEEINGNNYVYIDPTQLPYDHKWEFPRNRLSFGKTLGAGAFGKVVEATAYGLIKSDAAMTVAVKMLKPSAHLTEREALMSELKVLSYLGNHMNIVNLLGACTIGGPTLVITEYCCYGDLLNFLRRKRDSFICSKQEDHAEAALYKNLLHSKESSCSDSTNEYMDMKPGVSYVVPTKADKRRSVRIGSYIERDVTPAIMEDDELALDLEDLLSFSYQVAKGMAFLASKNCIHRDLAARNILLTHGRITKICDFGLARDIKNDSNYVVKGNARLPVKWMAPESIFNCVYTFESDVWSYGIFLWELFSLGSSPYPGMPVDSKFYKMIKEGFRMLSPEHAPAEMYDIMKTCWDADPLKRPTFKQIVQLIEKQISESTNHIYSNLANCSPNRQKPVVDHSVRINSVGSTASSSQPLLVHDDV

Vascular endothelial growth factor receptor 2, sequence (P35968 whole entry): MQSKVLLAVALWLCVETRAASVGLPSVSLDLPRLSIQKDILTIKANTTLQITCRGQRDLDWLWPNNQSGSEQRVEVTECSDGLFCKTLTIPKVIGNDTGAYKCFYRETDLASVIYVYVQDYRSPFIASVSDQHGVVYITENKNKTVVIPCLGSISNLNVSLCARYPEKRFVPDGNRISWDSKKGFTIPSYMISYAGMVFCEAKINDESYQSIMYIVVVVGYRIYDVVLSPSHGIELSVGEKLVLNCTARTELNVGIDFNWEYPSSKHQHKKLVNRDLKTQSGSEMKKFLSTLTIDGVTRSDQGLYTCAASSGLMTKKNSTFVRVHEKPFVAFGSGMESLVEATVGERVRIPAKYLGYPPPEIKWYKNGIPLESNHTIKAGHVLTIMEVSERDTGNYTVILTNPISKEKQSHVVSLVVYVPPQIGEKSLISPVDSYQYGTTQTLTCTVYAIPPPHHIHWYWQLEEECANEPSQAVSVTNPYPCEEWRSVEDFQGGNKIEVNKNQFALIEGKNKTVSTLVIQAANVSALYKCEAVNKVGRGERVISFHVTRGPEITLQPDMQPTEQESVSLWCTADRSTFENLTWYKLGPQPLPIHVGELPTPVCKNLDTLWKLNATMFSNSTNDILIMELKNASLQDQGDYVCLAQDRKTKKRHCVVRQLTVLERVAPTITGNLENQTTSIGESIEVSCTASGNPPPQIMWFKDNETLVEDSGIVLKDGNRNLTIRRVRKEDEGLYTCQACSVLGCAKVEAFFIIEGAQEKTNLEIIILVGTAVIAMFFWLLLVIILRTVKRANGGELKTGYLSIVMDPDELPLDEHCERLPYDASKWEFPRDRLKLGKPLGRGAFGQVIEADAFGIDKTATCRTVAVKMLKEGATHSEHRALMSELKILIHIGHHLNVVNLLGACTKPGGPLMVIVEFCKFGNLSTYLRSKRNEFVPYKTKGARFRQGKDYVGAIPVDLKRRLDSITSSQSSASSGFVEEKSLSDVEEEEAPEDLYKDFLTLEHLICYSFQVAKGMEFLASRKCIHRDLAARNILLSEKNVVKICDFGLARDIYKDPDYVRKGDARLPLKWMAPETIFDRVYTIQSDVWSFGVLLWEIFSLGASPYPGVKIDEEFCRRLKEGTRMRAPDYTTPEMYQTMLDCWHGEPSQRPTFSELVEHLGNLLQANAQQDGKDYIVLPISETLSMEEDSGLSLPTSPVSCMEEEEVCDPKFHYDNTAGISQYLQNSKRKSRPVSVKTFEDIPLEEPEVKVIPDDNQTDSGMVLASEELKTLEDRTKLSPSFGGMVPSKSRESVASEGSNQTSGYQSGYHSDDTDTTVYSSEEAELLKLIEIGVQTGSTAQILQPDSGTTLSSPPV

Row | Structure (SMILES) | IC50 [1] | bioavailability [2] | Vd [3] | half-life [4] | AUC [5] | clearance [6] | IC50 [7] | IC50 [8] | IC50 [9] | IC50 [10]
1 | Cc1cc(C)c2oc(Nc3ccc(-c4noc5ncnc(N)c45)cc3)nc2c1 | > 50000 nM | – | – | – | – | – | – | – | – | –
2 | Cc1ccc(F)c(NC(=O)Nc2ccc(-c3nsc4ncnc(N)c34)cc2)c1 | – | 48% | 1.19 L/kg | 12 min | 2.7 µM·h | 75 mL/min/kg | 19 nM | – | – | –
3 | Cc1cccc(NC(=O)Nc2ccc(-c3csc4ncnc(N)c34)cc2)c1 | – | 65% | – | 42 min | 14 µM·h | – | – | – | – | –
4 | Nc1ncnc2onc(-c3ccc(NC(=O)c4ccccc4)cc3)c12 | > 50000 nM | – | – | – | – | – | – | – | – | –
5 | Nc1ncnc2snc(-c3ccc(NC(=O)Nc4cc(C(F)(F)F)ccc4F)cc3)c12 | – | – | – | – | – | – | 22 nM | 75 nM | 23 nM | 28 nM
6 | Nc1ncnc2snc(-c3ccc(NC(=O)Nc4cccc(C(F)(F)F)c4)cc3)c12 | – | – | – | – | – | – | 28 nM | 39 nM | < 3 nM | 18 nM
7 | Nc1ncnc2snc(-c3ccc([N+](=O)[O-])cc3)c12 | > 50000 nM | – | – | – | – | – | – | – | – | –
8 | Cc1cccc(NC(=O)Nc2ccc(-c3nsc4ncnc(N)c34)cc2)c1 | – | 56% | 1.36 L/kg | 36 min | 9.1 µM·h | 26.7 mL/min/kg | 415 nM | 79 nM | 4 nM | 11 nM
